# The source made the active and inactive calls. No cut-off for these calls is given here.
# What was measured:
# [1] = tested on: Mycobacteroides abscessus; test: Antimycobacterial activity against Mycobacterium abscessus CIP104536 rough variant assessed as inhibition of bacterial growth measured after 4 days by broth dilution method; type: functional; settings: CIP104536, 96 h, time 4 day
# How it was run: (§1)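 MIC99 by CLSI broth 2-fold serial dilution in CaMHB. Inoculum 5.10⁶ CFU/mL. Incubated at 30 °C and read by turbidity after 4 days. DMSO vehicle control, INH reference.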
# [2] = tested on: Mycobacterium tuberculosis; test: Inhibition of fatty acid methyl esters production in Mycobacterium tuberculosis mc2 6230 incubated for 15 mins followed by 14C-labeled acetate addition measured after 7 hrs by TLC analysis; type: functional; settings: time 435.0 min
# [3] = tested on: Mycobacterium tuberculosis; test: Inhibition of mycolic acid biosynthesis in Mycobacterium tuberculosis mc2 6230 assessed as decrease in alpha-mycolic acid incubated for 15 mins followed by 14C-labeled acetate addition measured after 7 hrs by TLC analysis; type: functional, organism-based; settings: time 435.0 min
# [4] = tested on: Mycobacterium tuberculosis; test: Inhibition of mycolic acid biosynthesis in Mycobacterium tuberculosis mc2 6230 assessed as decrease in alpha-mycolic acid at 1.25 ug/ml incubated for 15 mins followed by 14C-labeled acetate addition measured after 7 hrs by TLC analysis; type: functional, organism-based; settings: dose 1.25 µg/ml, time 435.0 min
# [5] = tested on: Mycobacterium tuberculosis; test: Antimycobacterial activity against Mycobacterium tuberculosis mc2 6230 assessed as reduction in log10 CFU at 1 time of MIC measured after 6 days by time-killing kinetics assay; type: functional, organism-based; settings: time 6.0 day
# How it was run: (§2)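 Exposed to 1x, 5x or 20x MIC at 37 °C for up to 6 days. Serial dilutions plated on 7H10/OADC/pantothenate and colonies counted after 3 weeks. Mean of four independent experiments in technical triplicate, with SD. DMSO negative control.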
# Mycobacterium marinum = test: Antimycobacterial activity against Mycobacterium marinum M strain assessed as inhibition of bacterial growth measured after 6 days by broth dilution method; type: functional; settings: 144 h, time 6 day
# How it was run: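 MIC99 by 2-fold serial broth dilution in 7H9 with 10% OADC and 0.025% tyloxapol. Inoculum 5.10⁶ CFU/mL. Incubated without agitation at 30 °C, scored for no turbidity change after 6 days. DMSO vehicle control.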
# [6] = Cytotoxicity against human THP-1 cells assessed as reduction in cell viability measured after 24 hrs by resazurin staining based analysis; type: toxicity
# How it was run: (§3)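 THP-1 monocytes differentiated with 20 ng/mL PMA for 48 hrs at 1×10^5 cells/well. Compounds added by serial dilution from 100 µg/mL for 24 or 72 hrs at 37 °C and 5% CO₂. Resazurin 10% for 4 hrs, fluorescence at ex 540/em 590 nm. Mean of three independent experiments in triplicate. INH and RFB reference drugs.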
# [7] = tested on: Mycobacterium tuberculosis; test: Antimycobacterial activity against Mycobacterium tuberculosis mc2 6230 assessed as inhibition of bacterial growth at 1 ug/ml measured after 7 days by broth dilution method; type: functional, organism-based; settings: dose 1.0 µg/ml, time 7.0 day
# [8] = tested on: Mycobacterium tuberculosis; test: Inhibition of mycolic acid biosynthesis in Mycobacterium tuberculosis mc2 6230 assessed as decrease in keto-mycolic acid at 1.25 ug/ml incubated for 15 mins followed by 14C-labeled acetate addition measured after 7 hrs by TLC analysis; type: functional, organism-based; settings: dose 1.25 µg/ml, time 435.0 min
# [9] = tested on: Mycobacterium tuberculosis; test: Antimycobacterial activity against Mycobacterium tuberculosis mc2 6230 assessed as inhibition of bacterial growth measured after 7 days by broth dilution method; type: functional; settings: mc2 6230, 168 h, time 7 day
# How it was run: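 Pantothenate auxotroph carrying empty pMV261. 2-fold serial dilutions, 37 °C, no agitation, 7 days. MIC99 is the lowest concentration with no turbidity change. DMSO vehicle control.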
# [10] = tested on: Mycobacterium tuberculosis; test: Antimycobacterial activity against Mycobacterium tuberculosis mc2 6230 assessed as reduction in log10 CFU at 20 times of MIC measured after 6 days by time-killing kinetics assay; type: functional; settings: time 6 day; how it was run: as §2
# [11] = tested on: Mycobacterium tuberculosis; test: Antimycobacterial activity against Mycobacterium tuberculosis mc2 6230 assessed as reduction in log10 CFU at 5 times of MIC measured after 3 days by time-killing kinetics assay; type: functional; settings: time 3 day; how it was run: as §2
# [12] = tested on: Mycobacterium tuberculosis; test: Inhibition of mycolic acid biosynthesis in Mycobacterium tuberculosis mc2 6230 assessed as decrease in keto-mycolic acid incubated for 15 mins followed by 14C-labeled acetate addition measured after 7 hrs by TLC analysis; type: functional, organism-based; settings: time 435.0 min
# [13] = tested on: Mycobacteroides abscessus; test: Antimycobacterial activity against Mycobacterium abscessus CIP104536 smooth variant assessed as inhibition of bacterial growth measured after 4 days by broth dilution method; type: functional; settings: CIP104536, 96 h, time 4 day; how it was run: as §1
# [14] = tested on: Mycobacterium tuberculosis; test: Inhibition of mycolic acid biosynthesis in Mycobacterium tuberculosis mc2 6230 assessed as decrease in methoxy-mycolic acid incubated for 15 mins followed by 14C-labeled acetate addition measured after 7 hrs by TLC analysis; type: functional, organism-based; settings: time 435.0 min
# [15] = tested on: Mycobacterium tuberculosis; test: Inhibition of mycolic acid biosynthesis in Mycobacterium tuberculosis mc2 6230 assessed as decrease in methoxy-mycolic acid at 1.25 ug/ml incubated for 15 mins followed by 14C-labeled acetate addition measured after 7 hrs by TLC analysis; type: functional, organism-based; settings: dose 1.25 µg/ml, time 435.0 min
# [16] = Cytotoxicity against human THP-1 cells assessed as reduction in cell viability measured after 72 hrs by resazurin staining based analysis; type: toxicity; how it was run: as §3
# [17] = Selectivity index, […] Mycobacterium marinum M strain to CC50 for cytotoxicity against human THP-1 cells; type: toxicity, cell-based; settings: read-out: Selectivity Index
# [18] = Selectivity index, […] Mycobacterium abscessus CIP104536 smooth variant to CC50 for cytotoxicity against human THP-1 cells; type: toxicity, cell-based; settings: read-out: Selectivity Index
# Vero = test: Cytotoxicity against African green monkey Vero cells assessed as reduction in cell viability measured after 24 hrs by resazurin staining based analysis; type: toxicity; settings: chlorocebus sabaeus
# How it was run: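 Vero cells in RPMI 1640 with 10% FCS, 2×10^4 cells/well, adhered overnight at 37 °C and 5% CO₂. Compounds added at 100 to 0.78 µg/mL for 24 hrs. 10% resazurin added for 4 hrs, fluorescence read at ex 540/em 590 nm.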
# [19] = Selectivity index, […] Mycobacterium abscessus CIP104536 rough variant to CC50 for cytotoxicity against human THP-1 cells; type: toxicity, cell-based; settings: read-out: Selectivity Index
# [20] = Selectivity index, […] Mycobacterium tuberculosis H37Rv to CC50 for cytotoxicity against human THP-1 cells; type: toxicity, cell-based; settings: read-out: Selectivity Index
# [21] = tested on: Mycobacterium tuberculosis; test: Antimycobacterial activity against Mycobacterium tuberculosis H37Rv assessed as inhibition of bacterial growth; type: functional
smiles,measurement,setting,value
O=C(N/N=C/c1ccccc1-n1cc(CN2CCN(c3ccnc4cc(Cl)ccc34)CC2)nn1)c1ccncc1,MIC,[1],> 200 µg/mL
same,inhibition,[2],inactive
same,inhibition,[3],Dose-Dependent Effect
same,inhibition,[4],Active
same,Activity,[5],Active
same,MIC,Mycobacterium marinum,50 µg/mL
same,CC50 at 24 h,[6],13 µg/mL
same,Activity,[7],Active
same,inhibition,[8],Active
same,MIC,[9],0.25 µg/mL
same,Activity,[10],~3 log10CFU/ml
same,Activity,[11],2 log10CFU/ml
same,inhibition,[12],Dose-Dependent Effect
same,MIC,[13],> 200 µg/mL
same,inhibition,[14],Dose-Dependent Effect
same,inhibition,[15],Active
same,CC50 at 72 h,[16],18 µg/mL
COc1cc(/C=N/NC(=O)c2ccncc2)ccc1OCc1cn(CCCNc2ccnc3cc(Cl)ccc23)nn1,selectivity ratio,[17],> 200
same,MIC,[1],> 200 µg/mL
same,Activity,[5],Active
same,MIC,Mycobacterium marinum,100 µg/mL
same,CC50 at 24 h,[6],> 100 µg/mL
same,Activity,[7],Active
same,selectivity ratio,[18],> 200
same,MIC,[9],0.25 µg/mL
same,Activity,[10],~3 log10CFU/ml
same,Activity,Vero,Non-Toxic
same,Activity,[11],2 log10CFU/ml
same,selectivity ratio,[19],> 200
same,MIC,[13],> 200 µg/mL
same,selectivity ratio,[20],> 200
same,CC50 at 72 h,[16],> 100 µg/mL
O=C(N/N=C/c1ccc(OCc2cn(-c3ccnc4cc(Cl)ccc34)nn2)cc1)c1cnccn1,MIC,[9],> 200 µg/mL
COc1cc(/C=N/NC(=O)c2cnccn2)ccc1OCc1cn(CCNc2ccnc3cc(Cl)ccc23)nn1,MIC,[9],> 200 µg/mL
O=C(N/N=C/c1ccc(OCc2cn(CCNc3ccnc4cc(Cl)ccc34)nn2)cc1)c1ccncc1,MIC,[1],> 200 µg/mL
same,Activity,[5],Active
same,MIC,Mycobacterium marinum,200 µg/mL
same,CC50 at 24 h,[6],> 100 µg/mL
same,Activity,[7],Active
same,MIC,[9],0.5 µg/mL
same,Activity,[10],~3 log10CFU/ml
same,Activity,Vero,Non-Toxic
same,Activity,[11],2 log10CFU/ml
same,MIC,[13],> 200 µg/mL
same,CC50 at 72 h,[16],34 µg/mL
COc1cc(C=O)ccc1OCc1cn(-c2ccnc3cc(Cl)ccc23)nn1,MIC,[9],> 200 µg/mL
COc1cc(/C=N/NC(=O)c2cnccn2)ccc1OCc1cn(-c2ccnc3cc(Cl)ccc23)nn1,MIC,[9],> 200 µg/mL
COc1cc(C=O)ccc1OCc1cn(CCNc2ccnc3cc(Cl)ccc23)nn1,MIC,[9],> 200 µg/mL
COc1cc(/C=N/NC(=O)c2ccncc2)ccc1OCc1cn(-c2ccnc3cc(Cl)ccc23)nn1,selectivity ratio,[17],> 200
same,MIC,[1],> 200 µg/mL
same,Activity,[5],Active
same,MIC,Mycobacterium marinum,> 200 µg/mL
same,CC50 at 24 h,[6],> 100 µg/mL
same,Activity,[7],Active
same,selectivity ratio,[18],> 200
same,MIC,[9],0.5 µg/mL
same,Activity,[10],~3 log10CFU/ml
same,Activity,[11],2 log10CFU/ml
same,selectivity ratio,[19],> 200
same,MIC,[13],> 200 µg/mL
same,selectivity ratio,[20],> 200
same,CC50 at 72 h,[16],> 100 µg/mL
O=Cc1ccccc1-n1cc(CN2CCN(c3ccnc4cc(Cl)ccc34)CC2)nn1,MIC,[1],> 200 µg/mL
same,MIC,Mycobacterium marinum,> 200 µg/mL
same,MIC,[9],100 µg/mL
same,MIC,[13],> 200 µg/mL
CC(C)c1ccc(-c2nc(CN3CCN(c4ccnc5cc(Cl)ccc45)CC3)no2)cc1,MIC,[21],1.11 µM
COc1cc(/C=N/NC(=O)c2cccnc2)ccc1OCc1cn(CCCNc2ccnc3cc(Cl)ccc23)nn1,MIC,[9],> 200 µg/mL
CO[C@H]1/C=C/O[C@@]2(C)Oc3c(C)c(O)c4c(c3C2=O)C2=NC3(CCN(CC(C)C)CC3)NC2=C(NC(=O)/C(C)=C\C=C\[C@H](C)[C@H](O)[C@@H](C)[C@@H](O)[C@@H](C)[C@H](OC(C)=O)[C@@H]1C)C4=O [RIFABUTIN],CC50 at 24 h,[6],60 µg/mL
COc1cc(/C=N/NC(=O)c2cccnc2)ccc1OCc1cn(CCNc2ccnc3cc(Cl)ccc23)nn1,MIC,[9],> 200 µg/mL
O=Cc1ccc(OCc2cn(-c3ccnc4cc(Cl)ccc34)nn2)cc1,MIC,[9],> 200 µg/mL
O=C(N/N=C/c1ccc(OCc2cn(CCNc3ccnc4cc(Cl)ccc34)nn2)cc1)c1cccnc1,MIC,[9],> 200 µg/mL

# — ChEMBL document CHEMBL5346861, “Designing quinoline-isoniazid hybrids as potent anti-tubercular agents inhibiting mycolic acid biosynthesis” (Eur J Med Chem, 2022)
